Screening data deposited in PubChem by several laboratories.
Compounds with a hit are over-represented: about 2.4% of the library has one in this group of screens.
Myeloid diff 2 – compounds promoting myeloid differentiation; calls only at 10 µM; AID 624256; ER-HoxA9 myeloid progenitors, lysozyme-GFP differentiation, flow cytometry; 1% of 360,000 active;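 active = normalized GFP-positive differentiation at or above the plate's own cutoff, the solvent-only control mean plus 3 SD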;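 note: cells exposed to compound for four days before flow analysis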
MIN6 prolif – MIN6 beta-cell proliferation induction | MIN6 cells proliferation, ATPlite luminescence, 48 h; cells starved in 0.2% serum; 100% = growth in 10% serum | proliferation, % at 10 µM | 0.29% of 330,000 active | AID 2380;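 active = compounds whose signal lies at least 3.5 SD above the mean of all wells on their plate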
MT1-MMP act inh – blocks activation of human MT1-MMP; GFP/RFP ratio change, % at 20 µM; HT1080 RFP-PRO-GFP cells, GFP/RFP ratio fluorescence, overnight; percent of plate control window, DMSO zero; P50281; 0.061% of 360,000 active;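 active = GFP/RFP ratio change of at least 30% with cell ATP level not reduced by more than half and red fluorescence within 50% of control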
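Material: RFP-PRO-GFP reporter HT1080 cells. Dosing: single-point 20 µM compound, 1% DMSO. Controls: DMSO and RFP-L50D-GFP cell wells. Timing: cells overnight before dosing, compound overnight, 37 °C, 5% CO2. Measure: GFP/RFP fluorescence ratio.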
DAGLB inh – diacylglycerol lipase beta (human) inhibition; Q8NCG7; HEK293T DAGLB membrane lysate, EnzChek fluorogenic substrate; inhibition, % at 5.17 µM; 0.059% of 340,000 active; AID 504411; in the data active = inhibition above about 34%
CendR NRP1 mod – alters CendR peptide binding to human NRP-1. O14786. FAM-RPARPAR peptide binding to NRP-1, fluorescence polarization. inhibition, % at 25 µM. 0.85% of 360,000 active;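 active = inhibition or corrected inhibition above about 18%, plus a signal ratio from 0.5 to 1.5, limit read from the data, passing the limit was not always enough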
SENP1 inh – blocks the human SENP1 SUMO protease catalytic domain. AID 624204. Q9P0U3. inhibition, % at 10 µM. 0.21% of 360,000 active. recombinant SENP1 catalytic domain, CyPet-SUMO1-YPet FRET cleavage;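 active = inhibition at least 30% at 10 µM, raw YFP signal under a set limit, fluorescence ratio 0.5 to 1.5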
Target sequence (Q9P0U3 419-644 limits assumed): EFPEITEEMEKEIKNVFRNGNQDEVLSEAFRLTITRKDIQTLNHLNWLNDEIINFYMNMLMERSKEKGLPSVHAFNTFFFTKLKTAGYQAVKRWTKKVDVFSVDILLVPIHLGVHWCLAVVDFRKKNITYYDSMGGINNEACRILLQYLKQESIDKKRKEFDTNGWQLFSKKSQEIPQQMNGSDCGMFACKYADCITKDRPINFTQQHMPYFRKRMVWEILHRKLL
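Material – human SENP1 catalytic domain · Input – SENP1 enzyme, 20 pM final · Compound dosing – single concentration of 10 µM compound, 0.5% DMSO final · Timing – enzyme reaction for 50 min at room temperature, dark · Measured by – FRET fluorescence in CFP and YFP emission channels · Control set – no-enzyme wells low, DMSO-plus-enzyme wells high control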
Each line names hits and unclear results; the compound was inactive in the other large screens.

COc1ccccc1N(CC(=O)NC1CCCC1)C(=O)CCC(=O)Nc1ccccn1	CendR NRP1 mod 21
CCOC(=O)[C@H]1[C@H]2COc3ccc(OC)cc3[C@@H]2N2C(=O)c3ccc(C)cc3NC(=O)[C@@]12C	CendR NRP1 mod 24
NC(=O)C1=C[C@@H](c2csc3ccccc23)C[C@@H](OCCCCO)O1	Myeloid diff 2 active
Cc1ccccc1Nc1cc(=O)oc2ccccc12	CendR NRP1 mod 22 (no result: Myeloid diff 2)
COC(=O)CCN1CCN(S(=O)(=O)c2ccc3c(c2)OCCO3)CC1	none
CC1CCN(S(=O)(=O)c2ccc(NC(=O)CCN3C(=O)C4CC=CCC4C3=O)cc2)CC1 (stereo unspecified)	none
CCNc1nc(NC(C)C)nc(NS(=O)(=O)c2ccc(N)cc2)n1	Myeloid diff 2 active (no result: MT1-MMP act inh)
COc1ccccc1C(=O)NCCC(=O)N1CCN(c2ccccc2O)CC1	none
O=C(CS(=O)(=O)c1ccccc1)Nc1nc(-c2ccc(F)cc2)cs1	none
Cc1nnc(NC(=O)CSc2ncnc3c2cnn3-c2ccccc2C)s1	none
COc1ccc(NC(=O)C2=CC(c3cccs3)=NS(=O)(=O)N2C)cc1	Myeloid diff 2 active
O=C1CN(CC(=O)Nc2cccc(Cl)c2Cl)c2ccccc2N1	Myeloid diff 2 active
Clc1ccc(/C=N/c2c(-c3ccco3)nc3ccccn23)cc1	CendR NRP1 mod 36
COc1cc2cccc(OC)c(=O)c2c(O)c1OC	none
Cc1nonc1OCCn1c([N+](=O)[O-])cnc1C	none
CCCCN(C=O)c1c(CC)nc2ccc(C(=O)NCCN(C)C)cn12	none (no result: MIN6 prolif, DAGLB inh)
Cc1ccc(S(=O)(=O)N(CCC(=O)Nc2ccc(OC(F)(F)F)cc2)c2ccccc2)cc1	CendR NRP1 mod 39.6
